The source made the active and inactive calls. The rule behind the calls is not given here.
Tests used:
[1] = Prodrug activation in DMF at 10 uM incubated for 720 mins in presence of 2 uM GSH by fluorescence spectroscopic analysis; settings: 12 h
[2] = Prodrug activation in DMF at 10 uM incubated for 720 mins in presence of 10 mM GSH by fluorescence spectroscopic analysis; settings: 12 h
[3] = Prodrug activation in human HeLa cells assessed as increase in fluorescence at 10 uM after 8 hrs by confocal laser scanning microscopic method; assay type: cell-based
How it was run: (§1)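 Cells (10^5 per confocal dish) were seeded in DMEM overnight at 37 °C, 5% CO2. They were pretreated with 5 mM GSH in DMEM, or medium alone, for 2 h, then washed. Compound at 10 μM was added for 8 h. Intracellular fluorescence was read by confocal microscopy (excitation 633 nm) or by flow cytometry under the same conditions.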

[4] = Prodrug activation in human HeLa cells assessed as increase in fluorescence at 10 uM after 8 hrs in presence of GSH by confocal laser scanning microscopic method; assay type: cell-based; how it was run: as §1
[5] = Prodrug activation in human A549 cells assessed as increase in fluorescence at 10 uM after 8 hrs in presence of GSH by confocal laser scanning microscopic method; assay type: cell-based; settings: a549, 8 h; how it was run: as §1
[6] = Prodrug activation in human HeLa cells assessed as increase in fluorescence at 10 uM after 8 hrs by flow cytometric analysis; assay type: cell-based; how it was run: as §1
[7] = Prodrug activation in mouse H22 cells assessed as increase in fluorescence at 10 uM after 8 hrs by flow cytometric analysis; assay type: cell-based; settings: h22, 8 h; how it was run: as §1
[8] = Prodrug activation in HELF cells assessed as increase in fluorescence at 10 uM after 8 hrs by flow cytometric analysis; assay type: cell-based; settings: human, primary lung fibroblast; how it was run: as §1
[9] = Prodrug activation in mouse H22 cells assessed as increase in fluorescence at 10 uM after 8 hrs in presence of GSH by flow cytometric analysis; assay type: cell-based; settings: h22, 8 h; how it was run: as §1
H22 [10] = assay: Induction of ROS generation in mouse H22 cells at 10 uM incubated for 12 hrs irradiated with 20 mW cm^-2 light in presence of GSH by DCFH-DA staining based confocal laser scanning microscopic method; assay type: functional, cell-based
How it was run: (§2)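 Cells were seeded in confocal dishes overnight. Pretreatment was GSH 5 mM in DMEM for 2 h, or vitamin C 100 μM for 1 h, before compound at 10 μM for 12 h. DCFH-DA was added for 1 h, then 5 PBS washes and transfer to serum-free, phenol red-free DMEM. Cells were irradiated at 670 nm, 20 mW·cm⁻², for 3 min. Confocal imaging used λex 488 nm for DCF and 633 nm for the photosensitizer.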

Primary lung fibroblast = assay: Induction of ROS generation in human HELF cells at 10 uM incubated for 12 hrs irradiated with 20 mW cm^-2 light in presence of GSH by DCFH-DA staining based confocal laser scanning microscopic method; assay type: functional, cell-based; how it was run: as §2
H22 [11] = assay: Induction of ROS generation in mouse H22 cells at 10 uM incubated for 12 hrs irradiated with 20 mW cm^-2 light in presence of vitamin C by DCFH-DA staining based confocal laser scanning microscopic method; assay type: functional, cell-based; how it was run: as §2
A549 = assay: Cytotoxicity against human A549 cells assessed as reduction cell viability preincubated for 24 hrs in dark condition followed by irradiated with 20 mW cm^-2 light by MTT assay; assay type: functional, cell-based
How it was run: (§3)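 MTT assay. About 6000 cells per well were seeded and left overnight at 37 °C, 5% CO2. Compound was added at a range of concentrations in DMEM (1% DMSO, 0.05% Tween 80) for 24 h in the dark, then the medium was replaced. Irradiated wells received a 670 nm LED at 20 mW·cm⁻² for 2 min (2.4 J·cm⁻²); dark wells were not irradiated. Cells were incubated overnight, then MTT for 4 h, DMSO added, OD read at 490 nm. Three independent experiments, each in sextuplicate. IC50 is the concentration killing 50% of cells.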

H22 [12] = assay: Cytotoxicity against mouse H22 cells assessed as reduction cell viability preincubated for 24 hrs in dark condition followed by irradiated with 20 mW cm^-2 light by MTT assay; assay type: functional, cell-based; how it was run: as §3
[13] = Drug uptake in Kunming mouse implanted with H22 cells at 2 mg/kg, iv and measured up to 24 hrs by FMT assay; assay type: ADME, organism-based; settings: in vivo
How it was run: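 Mice carried subcutaneous back tumours from H22 cells (10^7 cells/mL, 100 μL), used at about 50 mm³. They received a single tail-vein injection of 2 mg/kg (200 μL), with saline as control, 3 mice per group. Whole-body fluorescence molecular tomography was taken at 0, 2, 6, 12 and 24 h. At 24 h, tumour, heart, liver, spleen, lung and kidney were imaged ex vivo.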

H22 [14] = assay: (§4) Photodynamic antitumor activity against mouse H22 cells implanted in Kunming mouse assessed as reduction in tumour weight at 2 mg/kg, iv administered at […] post-implantation followed by irradiated with 100 mW/cm2 […] and measured up to 15 days; assay type: functional, organism-based; settings: time 15.0 day
How it was run: (§5)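 Mice carried subcutaneous H22 tumours of about 50 mm³ and were randomised into 5 groups of 5. They received saline or compound at 2 mg/kg (100 μL) i.v. on days 1, 4 and 7. Light groups were irradiated at 670 nm, 100 mW/cm², 12 h after each dose. Tumour volume and body weight were recorded daily for 15 days. Tumours were then excised and weighed, fixed in 4% paraformaldehyde, paraffin-embedded and H&E stained. Apoptotic and necrotic areas were scored microscopically.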

H22 [15] = assay: as §4, with “increase in apoptotic cells” for “reduction”, “tumour” for “tumour weight”, “days by H and E staining based microscopic method” for “days”; assay type: functional, organism-based; settings: time 15.0 day; how it was run: as §5
[16] = Prodrug activation in DMF assessed as pseudo-first-order kinetics at 10 uM incubated for 720 mins in presence of 10 mM GSH by fluorescence spectroscopic analysis; settings: 12 h
[17] = Drug localization in mitochondria of human A549 cells assessed as GSH mediated cleavage at 10 uM after 12 hrs by Mito-Tracker Green dye based confocal laser scanning microscopic method; assay type: ADME; settings: a549, 12 h
How it was run: (§6)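 Cells were seeded in confocal dishes overnight, then given compound at 10 μM for 12 h. Staining was DAPI for 20 min, or Lyso-Tracker Red or Mito-Tracker Green for 60 min, followed by 5 PBS washes. Images were taken by confocal microscopy with excitation/detection of 405/425-475 nm (DAPI), 543/550-620 nm (Lyso) and 488/510-570 nm (Mito). Colocalization was judged from line intensity profiles.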

[18] = Drug localization in lysosome of human A549 cells assessed as GSH mediated cleavage at 10 uM after 12 hrs by Lyso-Tracker Red dye based confocal laser scanning microscopic method; assay type: ADME, subcellular; settings: a549, 12 h; how it was run: as §6
[19] = Drug localization in nucleus of human A549 cells assessed as GSH mediated cleavage at 10 uM after 12 hrs by DAPI dye based confocal laser scanning microscopic method; assay type: ADME, subcellular; settings: a549, 12 h; how it was run: as §6

**Q.** With `COCCOCCOCCOc1ccc(/C=C/C2=[N+]3C(=C(c4ccc(OCc5cn(CCCCCCn6cc(COc7ccc(C8=C9C(C)=CC(/C=C/c%10ccc(N(C)C)cc%10)=[N+]9[B-](F)(F)n9c(/C=C/c%10ccc(N(C)C)cc%10)cc(C)c98)cc7)nn6)nn5)cc4)c4c(C)c(I)c(/C=C/c5ccc(OCCOCCOCCOC)cc5)n4[B-]3(F)F)C(C)=C2I)cc1` as the compound, how does the Drug metabolism [1] read?
**A.** Metabolite_Notdetected

**Q.** What about the Drug metabolism [2] of the same compound?
**A.** Metabolite_Notdetected

**Q.** And the Drug metabolism [3]?
**A.** Metabolite_Notdetected

**Q.** What about the Drug metabolism [4] of the same compound?
**A.** Metabolite_Notdetected

**Q.** What about the Drug metabolism [5] of the same compound?
**A.** Metabolite_Notdetected

**Q.** What about the Drug metabolism [6] of the same compound?
**A.** Metabolite_Notdetected

**Q.** And the Drug metabolism [7]?
**A.** Metabolite_Notdetected

**Q.** And the Drug metabolism [8]?
**A.** Metabolite_Notdetected

**Q.** What about the Drug metabolism [9] of the same compound?
**A.** Metabolite_Notdetected

**Q.** And the Activity (H22 [10])?
**A.** inactive

**Q.** And the Activity (Primary lung fibroblast)?
**A.** inactive

**Q.** And the Activity (H22 [11])?
**A.** inactive

**Q.** What about the Activity (A549) of the same compound?
**A.** inactive

**Q.** What about the Activity (H22 [12]) of the same compound?
**A.** inactive

**Q.** What about the Drug uptake [13] of the same compound?
**A.** Active

**Q.** What about the Activity (H22 [14]) of the same compound?
**A.** Active

**Q.** And the Activity (H22 [15])?
**A.** Active

**Q.** Which K [16] does the source give for `COCCOCCOCCOc1ccc(/C=C/C2=[N+]3C(=C(c4ccc(OCc5cn(CCSSCCn6cc(COc7ccc(C8=C9C(C)=CC(/C=C/c%10ccc(N(C)C)cc%10)=[N+]9[B-](F)(F)n9c(/C=C/c%10ccc(N(C)C)cc%10)cc(C)c98)cc7)nn6)nn5)cc4)c4c(C)c(I)c(/C=C/c5ccc(OCCOCCOCCOC)cc5)n4[B-]3(F)F)C(C)=C2I)cc1` here?
**A.** 5.8 10^-3/min

**Q.** What about the Drug metabolism [3] of the same compound?
**A.** Metabolite_Detected

**Q.** What about the Drug metabolism [4] of the same compound?
**A.** Metabolite_Detected

**Q.** What about the Drug metabolism [5] of the same compound?
**A.** Metabolite_Detected

**Q.** What about the Drug metabolism [6] of the same compound?
**A.** Metabolite_Detected

**Q.** What about the Drug metabolism [7] of the same compound?
**A.** Metabolite_Detected

**Q.** And the Drug metabolism [8]?
**A.** Metabolite_Notdetected

**Q.** And the Drug metabolism [9]?
**A.** Metabolite_Detected

**Q.** What about the Activity (H22 [10]) of the same compound?
**A.** Active

**Q.** What about the Activity (Primary lung fibroblast) of the same compound?
**A.** Active

**Q.** And the Activity (H22 [11])?
**A.** inactive

**Q.** What about the IC50 (A549; A549, light or radiation study) of the same compound?
**A.** 440 nM

**Q.** And the IC50 (H22 [12]; H22, light or radiation study)?
**A.** 480 nM

**Q.** What about the Drug uptake [17] of the same compound?
**A.** Active

**Q.** What about the Drug uptake [18] of the same compound?
**A.** Active

**Q.** And the Drug uptake [19]?
**A.** Not Active

**Q.** And the Activity (H22 [14])?
**A.** Active

**Q.** And the Activity (H22 [15])?
**A.** Active
